21 compounds from ChEMBL document CHEMBL3232870, “Discovery of 3-(4-methanesulfonylphenoxy)-N-[1-(2-methoxy-ethoxymethyl)-1H-pyrazol-3-yl]-5-(3-methylpyridin-2-yl)-benzamide as a novel glucokinase activator (GKA) for the treatment of type 2 diabetes mellitus” (Bioorg Med Chem, 2014) can be followed below.

SMILES strings stand for the structures.

Data set [1] concerns the target T1, Hexokinase-4 (Homo sapiens, UniProt P35557).
T1 sequence (P35557 whole entry): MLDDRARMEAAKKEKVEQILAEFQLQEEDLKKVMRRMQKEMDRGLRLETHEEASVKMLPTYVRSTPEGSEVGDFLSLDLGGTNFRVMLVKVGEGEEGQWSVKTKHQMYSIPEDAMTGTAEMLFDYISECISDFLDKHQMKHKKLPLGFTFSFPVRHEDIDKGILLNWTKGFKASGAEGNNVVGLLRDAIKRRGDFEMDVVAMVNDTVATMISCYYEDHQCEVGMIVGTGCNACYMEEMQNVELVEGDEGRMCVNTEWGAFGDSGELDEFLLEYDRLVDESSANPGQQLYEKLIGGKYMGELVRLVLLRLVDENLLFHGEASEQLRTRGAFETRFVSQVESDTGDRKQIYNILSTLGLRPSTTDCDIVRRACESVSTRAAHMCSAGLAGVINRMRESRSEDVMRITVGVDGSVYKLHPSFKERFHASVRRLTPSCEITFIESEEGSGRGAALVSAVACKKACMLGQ
Nature of the data set: Activation of recombinant human pancreatic glucokinase using 10 mM glucose by spectrophotometry. An outline of the steps:
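Purified recombinant human pancreatic glucokinase, compounds in DMSO. Buffer: 25 mM HEPES pH 7.4, 10 mM glucose, 25 mM KCl, 1 mM MgCl2, 1 mM DTT, 1 mM ATP, 1 mM NADP, 2.5 U/mL G6PDH. Activity was expressed against DMSO-only control (100%). EC50 came from 12 concentrations fitted to a variable-slope sigmoidal curve. Values are means of three duplicate runs.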

In data set [2] the test system is Hepatocyte. In words: Induction of 2-Deoxy-D-[3H]-glucose uptake in rat Hepatocytes using 5.5 mM glucose after 4 hrs by liquid scintillation counting. Format: functional. An outline of the steps:
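Rat primary hepatocytes, isolated by collagenase liver perfusion, viability over 85%. Cells attached 36 h on collagen I in MEM with 10% FBS, then serum-starved 12 h. Incubated 4 h in serum-free MEM with 5.5 mM glucose and 2-deoxy-D-[3H]-glucose, with or without compound. Washed in ice-cold PBS, lysed in 0.1 N NaOH, scintillation counted, expressed as % increase over control.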

The test system of data set [3] is Mus musculus. Nature of the data set: Antidiabetic activity in glucose-treated C57BL/J6 db/db mouse assessed as reduction of glucose AUC at 50 mg/kg, po preincubated for 30 mins followed by glucose challenge measured after 30 to 180 mins by oral glucose tolerance test relative to control. The format is functional. The arrangement: scale not given: the % may be the effect or the level left. The conditions noted are these: in the assay text read “C57BL/J6 mouse” for “C57BL/J6 db/db mouse”. An outline of the steps: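 Oral glucose tolerance test. Mice: eight-week-old male C57BL/6 or ten-week-old male C57BLKS/J db/db, fasted overnight with water. Compound or 0.5% methylcellulose vehicle given orally, then an oral 2 g/kg glucose challenge 30 min later. Tail-tip blood glucose was read just before and at 30, 60, 90, 120 and 180 min. AUC was calculated from the time–glucose curve; n = 6.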

In data set [4] the test system is Mus musculus. Nature of the data set: Toxicity in fasting C57BL/J6 mouse assessed as glucose lowering effect at 30 mg/kg, po after 30 to 360 mins. Format: organism-based. The arrangement: dose 30 mg/kg, route oral. As to conditions: in vivo. An outline of the steps: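 Eight-week-old male C57BL/6 mice were fasted 6 h with free access to water, then dosed orally with compound or 0.5% methylcellulose vehicle, with no glucose challenge. Blood glucose was followed up to 360 min, n = 6 per group.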

Data set [5] has as its system Mus musculus. In words: Antidiabetic activity in glucose-treated C57BL/J6 mouse assessed as reduction of glucose AUC at 300 mg/kg, po preincubated for 30 mins followed by glucose challenge measured after 30 to 180 mins by oral glucose tolerance test relative to control. Details: scale not given: the % may be the effect or the level left.

Turning to `Cc1cccnc1-c1cc(Oc2ccc(S(C)(=O)=O)cc2)cc(C(=O)Nc2nc(CN3CCNCC3)cs2)c1`, the EC50 in data set [1] was more than 50000 nM.
Consider `COCC(C)NCc1csc(NC(=O)c2cc(Oc3ccc(S(C)(=O)=O)cc3)cc(-c3ncccc3C)c2)n1` (centres undefined), for which, in data set [1], the EC50 is 8 nM. Besides, the “fold change (FC)” value in data set [2] was 1.72.
On the same counts, the results for `Cc1cccnc1-c1cc(Oc2ccc(S(C)(=O)=O)cc2)cc(C(=O)Nc2nc(CN3CCOCC3)cs2)c1` are 212 nM and 2.1.
Regarding `Cc1cccnc1-c1cc(Oc2ccc(S(C)(=O)=O)cc2)cc(C(=O)Nc2ccn(C)n2)c1`, the EC50 in data set [1] worked out at 807 nM. In addition, the “fold change (FC)” value in data set [2] amounted to 1.74. In addition, the Activity in data set [3] is recorded as 24.1%.
Regarding `Cc1cccnc1-c1cc(Oc2ccc(S(C)(=O)=O)cc2)cc(C(=O)Nc2nc(CN3CCN(C)CC3)cs2)c1`, the EC50 in data set [1] was 688 nM. Further, the “fold change (FC)” value in data set [2] turned out to be 1.19. Further, the Activity in data set [3] is given as 4.4%.
As for `CCOCn1ccc(NC(=O)c2cc(Oc3ccc(S(C)(=O)=O)cc3)cc(-c3ncccc3C)c2)n1`, the EC50 in data set [1] is more than 50000 nM.
`COCCN(CCOC)Cc1csc(NC(=O)c2cc(Oc3ccc(S(C)(=O)=O)cc3)cc(-c3ncccc3C)c2)n1`: the EC50 in data set [1] was found to be 2430 nM. The “fold change (FC)” value in data set [2] is 2.02. Besides, the Activity in data set [3] is 20.2%.
On to `CCN(CC)Cc1csc(NC(=O)c2cc(Oc3ccc(S(C)(=O)=O)cc3)cc(-c3ncccc3C)c2)n1`, for which the EC50 in data set [1] is more than 50000 nM.
In the case of `Cc1cccnc1-c1cc(Oc2ccc(S(C)(=O)=O)cc2)cc(C(=O)Nc2ccn(CCN3CCOCC3)n2)c1`, the EC50 in data set [1] came out at 441 nM. In addition, the “fold change (FC)” value in data set [2] is on record as 1.86. Besides, the Activity in data set [3] turned out to be 17.8%.
Turning to `CCNC(=O)Cc1csc(NC(=O)c2cc(Oc3ccc(S(C)(=O)=O)cc3)cc(-c3ncccc3C)c2)n1`, in data set [1], the EC50 turned out to be 5 nM. In addition, in data set [2], the “fold change (FC)” value was determined as 2.54. Also, the Activity in data set [3] is listed as -0.3%.
For the compound `Cc1cccnc1-c1cc(Oc2ccc(S(C)(=O)=O)cc2)cc(C(=O)Nc2nc(CNC(C)C)cs2)c1`, the EC50 in data set [1] was 463 nM. For the same compound, the “fold change (FC)” value in data set [2] stood at 1.47. Further, the Activity in data set [3] was found to be 2.2%.
Regarding `CCN(CC)CCn1ccc(NC(=O)c2cc(Oc3ccc(S(C)(=O)=O)cc3)cc(-c3ncccc3C)c2)n1`, the EC50 in data set [1] is more than 50000 nM.
On to `Cc1cccnc1-c1cc(Oc2ccc(S(C)(=O)=O)cc2)cc(C(=O)Nc2ncc(F)s2)c1`, for which, in data set [1], the EC50 worked out at 238 nM. Further, in data set [2], the “fold change (FC)” value is on record as 1.75. Further, the Activity in data set [3] was 22.6%.
Take `C#CCNCc1csc(NC(=O)c2cc(Oc3ccc(S(C)(=O)=O)cc3)cc(-c3ncccc3C)c2)n1`: the EC50 in data set [1] was found to be 106 nM. The “fold change (FC)” value in data set [2] was 2.35.
On to `N[C@@H](CC(=O)N1CCn2c(nnc2C(F)(F)F)C1)Cc1cc(F)c(F)cc1F` [SITAGLIPTIN], for which the Activity result in data set [4] is on record as “Non-toxic”.
`COC(CNCc1csc(NC(=O)c2cc(Oc3ccc(S(C)(=O)=O)cc3)cc(-c3ncccc3C)c2)n1)OC`: the EC50 in data set [1] was determined as 33 nM. In data set [2], the “fold change (FC)” value is on record as 1.92.
For the compound `CN(C)C(=N)NC(=N)N` [METFORMIN], the Activity in data set [5] turned out to be 29.9%.
Take `Cc1cccnc1-c1cc(Oc2ccc(S(C)(=O)=O)cc2)cc(C(=O)Nc2nccs2)c1`: the concentration giving a half-maximal response (EC50) in data set [1] amounted to 95 nM. The “fold change (FC)” value in data set [2] is 1.98. Further, the Activity in data set [3] was 29.8%.
Regarding `CCCNCc1csc(NC(=O)c2cc(Oc3ccc(S(C)(=O)=O)cc3)cc(-c3ncccc3C)c2)n1`, the EC50 in data set [1] was more than 50000 nM.
With `Cc1cccnc1-c1cc(Oc2ccc(S(C)(=O)=O)cc2)cc(C(=O)Nc2nc(CC(=O)NC3CC3)cs2)c1`, the EC50 in data set [1] was found to be 103 nM. In addition, in data set [2], the “fold change (FC)” value came out at 1.8. For the same compound, the Activity in data set [3] is -3.1%.
On to `COCCN(C)Cc1csc(NC(=O)c2cc(Oc3ccc(S(C)(=O)=O)cc3)cc(-c3ncccc3C)c2)n1`, for which the EC50 in data set [1] is 7460 nM. Also, in data set [2], the “fold change (FC)” value worked out at 1.46.

What is called EC50 is the concentration at which the effect is half-maximal.
